Measurements pooled from the literature.
Lines come from different studies, so protocols differ.
Target: Amine oxidase [flavin-containing] A (MAOA, Homo sapiens, UniProt P21397)
Observed: enzyme activity
Action: inhibitor
Sequence (P21397 1-527, as in one of the studies): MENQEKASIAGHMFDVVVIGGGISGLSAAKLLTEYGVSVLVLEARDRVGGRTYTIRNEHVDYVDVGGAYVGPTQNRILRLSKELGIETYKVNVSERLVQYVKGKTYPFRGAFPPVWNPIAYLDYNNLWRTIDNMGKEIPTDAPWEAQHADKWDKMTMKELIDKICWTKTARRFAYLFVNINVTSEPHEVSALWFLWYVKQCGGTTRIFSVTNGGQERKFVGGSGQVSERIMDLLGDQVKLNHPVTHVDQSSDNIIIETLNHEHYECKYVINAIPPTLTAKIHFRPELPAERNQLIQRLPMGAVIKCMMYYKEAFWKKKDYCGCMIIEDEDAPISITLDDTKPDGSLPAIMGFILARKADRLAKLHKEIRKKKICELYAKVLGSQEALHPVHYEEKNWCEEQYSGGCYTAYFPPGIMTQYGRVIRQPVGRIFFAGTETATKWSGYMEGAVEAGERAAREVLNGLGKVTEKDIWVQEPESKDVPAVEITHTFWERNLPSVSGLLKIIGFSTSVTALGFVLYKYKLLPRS

Structure (SMILES) | technique | pH | quantity | result
CN1CCN(C(=O)CN[C@@H]2C[C@H]2c2ccc(OCc3ccccc3)cc2)CC1 | luciferase | – | IC50 | 0.51 µM
O=c1c(O)c(-c2ccc(O)c(O)c2)oc2cc(O)ccc12 | – | – | IC50 | 4.62 µM
C#CCOc1ccc(/C=C/C(=O)N2CCc3ccccc3C2)cc1OC | fluorescence | – | IC50 | 64 µM
c1cc2c(cc1C1CCCCC1)c1c3n2CCNC3CCC1 (centres unmarked) | – | pH 7.5 | Ki | 5.3 µM
O=C1c2c(O)cc(O)cc2O[C@H](c2ccc(O)cc2)[C@H]1O | – | – | IC50 | 14.6 µM
COC(=O)c1ccc(C(=O)OC)c(NC(=O)c2cc(Cl)ccc2O)c1 | – | – | IC50 | > 5 µM
COc1cc(/C=C/C(=O)N2CCc3ccccc3C2)ccc1OC1CCCCC1 | fluorescence | – | IC50 | 65.3 µM
O=C(Nc1ccc([N+](=O)[O-])cc1Cl)c1cc2ccccc2o1 | – | – | IC50 | 0.293 µM
O=C(O)c1cc(O)c2c(c1)C(=O)c1cc(O)cc(O)c1C2=O | – | – | IC50 | 47.1 µM
O=C1C[C@@H](c2ccc(O)cc2)Oc2cc(O)cc(O)c21 | – | – | IC50 | 8.64 µM
COc1ccc(/C=C/C(=O)N2CCC(Cc3ccccc3)CC2)cc1OC | fluorescence | – | IC50 | 66.1 µM
